Assay results: ChEMBL document CHEMBL3044834, “Novel protoporphyrinogen oxidase inhibitors: 3H-pyrazolo[3,4-d][1,2,3]triazin-4-one derivatives” (J Agric Food Chem, 2008)

tested on: Digitaria sanguinalis; assay: Herbicidal activity against Digitaria sanguinalis (hairy crabgrass) assessed as inhibition of fresh weed plant weight at 1500 g/ha using pre-emergence treatment protocol; assay type: functional

SMILES	inhibition at 1500 g/ha
C#CCN1C(=O)COc2cc(F)c(-n3nnc4c(cnn4CCC)c3=O)cc21	100%

tested on: Amaranthus retroflexus; assay: Herbicidal activity against Amaranthus retroflexus assessed as inhibition of fresh weed plant weight at 1500 g/ha using post-emergence treatment protocol; assay type: functional
How it was run: (§1)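 Test compounds made up as emulsions by dissolving in 100 µL N,N-dimethylformamide, then adding a little Tween 20 and water. For post-emergence, weed seedlings at one leaf and one stem were sprayed at the same rates as the pre-emergence test. Fresh weight was recorded 15 days after treatment and expressed as percent inhibition versus controls. All treatments were run in triplicate.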

SMILES	inhibition at 1500 g/ha
C#CCN1C(=O)COc2cc(F)c(-n3nnc4c(cnn4CCC)c3=O)cc21	99.6%

tested on: Amaranthus retroflexus; assay: Herbicidal activity against Amaranthus retroflexus assessed as inhibition of fresh weed plant weight at 1500 g/ha using pre-emergence treatment protocol; assay type: functional

SMILES	inhibition at 1500 g/ha
C#CCN1C(=O)COc2cc(F)c(-n3nnc4c(cnn4CCC)c3=O)cc21	100%

tested on: Brassica rapa subsp. oleifera; assay: Herbicidal activity against Brassica rapa subsp. oleifera assessed as inhibition of fresh weed plant weight at 187.5 g/ha using post-emergence treatment protocol; assay type: functional; how it was run: as §1

SMILES	inhibition at 187.5 g/ha
C#CCN1C(=O)COc2cc(F)c(-n3nnc4c(cnn4CCC)c3=O)cc21	35.4%

tested on: Brassica rapa subsp. oleifera; assay: Herbicidal activity against Brassica rapa subsp. oleifera assessed as inhibition of fresh weed plant weight at 375 g/ha using post-emergence treatment protocol; assay type: functional; how it was run: as §1

SMILES	inhibition at 375 g/ha
C#CCN1C(=O)COc2cc(F)c(-n3nnc4c(cnn4CCC)c3=O)cc21	64.6%

tested on: Brassica rapa subsp. oleifera; assay: Herbicidal activity against Brassica rapa subsp. oleifera assessed as inhibition of fresh weed plant weight at 750 g/ha using post-emergence treatment protocol; assay type: functional; how it was run: as §1

SMILES	inhibition at 750 g/ha
C#CCN1C(=O)COc2cc(F)c(-n3nnc4c(cnn4CCC)c3=O)cc21	70.3%

tested on: Brassica rapa subsp. oleifera; assay: Herbicidal activity against Brassica rapa subsp. oleifera assessed as inhibition of fresh weed plant weight at 187.5 g/ha using pre-emergence treatment protocol; assay type: functional

SMILES	inhibition at 187.5 g/ha
C#CCN1C(=O)COc2cc(F)c(-n3nnc4c(cnn4CCC)c3=O)cc21	63.4%

tested on: Brassica rapa subsp. oleifera; assay: Herbicidal activity against Brassica rapa subsp. oleifera assessed as inhibition of fresh weed plant weight at 375 g/ha using pre-emergence treatment protocol; assay type: functional

SMILES	inhibition at 375 g/ha
C#CCN1C(=O)COc2cc(F)c(-n3nnc4c(cnn4CCC)c3=O)cc21	67.9%

tested on: Brassica rapa subsp. oleifera; assay: Herbicidal activity against Brassica rapa subsp. oleifera assessed as inhibition of fresh weed plant weight at 750 g/ha using pre-emergence treatment protocol; assay type: functional

SMILES	inhibition at 750 g/ha
C#CCN1C(=O)COc2cc(F)c(-n3nnc4c(cnn4CCC)c3=O)cc21	82.1%

tested on: Digitaria sanguinalis; assay: Herbicidal activity against Digitaria sanguinalis (hairy crabgrass) assessed as inhibition of fresh weed plant weight at 1500 g/ha using post-emergence treatment protocol; assay type: functional; how it was run: as §1

SMILES	inhibition at 1500 g/ha
C#CCN1C(=O)COc2cc(F)c(-n3nnc4c(cnn4CCC)c3=O)cc21	33.9%

tested on: Brassica rapa subsp. oleifera; assay: Herbicidal activity against Brassica rapa subsp. oleifera assessed as inhibition of fresh weed plant weight at 1500 g/ha using post-emergence treatment protocol; assay type: functional; how it was run: as §1

SMILES	inhibition at 1500 g/ha
C#CCN1C(=O)COc2cc(F)c(-n3nnc4c(cnn4CCC)c3=O)cc21	90.7%

tested on: Brassica rapa subsp. oleifera; assay: Herbicidal activity against Brassica rapa subsp. oleifera assessed as inhibition of fresh weed plant weight at 1500 g/ha using pre-emergence treatment protocol; assay type: functional

SMILES	inhibition at 1500 g/ha
C#CCN1C(=O)COc2cc(F)c(-n3nnc4c(cnn4CCC)c3=O)cc21	98.1%

tested on: Echinochloa crus-galli; assay: Herbicidal activity against Echinochloa crus-galli (barnyard grass) assessed as inhibition of fresh weed plant weight at 750 g/ha using pre-emergence treatment protocol; assay type: functional

SMILES	inhibition at 750 g/ha
C#CCN1C(=O)COc2cc(F)c(-n3nnc4c(cnn4CCC)c3=O)cc21	87%

tested on: Amaranthus retroflexus; assay: Herbicidal activity against Amaranthus retroflexus assessed as inhibition of fresh weed plant weight at 750 g/ha using pre-emergence treatment protocol; assay type: functional; how it was run: as §1

SMILES	inhibition at 750 g/ha
C#CCN1C(=O)COc2cc(F)c(-n3nnc4c(cnn4CCC)c3=O)cc21	100%

tested on: Amaranthus retroflexus; assay: Herbicidal activity against Amaranthus retroflexus assessed as inhibition of fresh weed plant weight at 375 g/ha using pre-emergence treatment protocol; assay type: functional

SMILES	inhibition at 375 g/ha
C#CCN1C(=O)COc2cc(F)c(-n3nnc4c(cnn4CCC)c3=O)cc21	73.8%

tested on: Digitaria sanguinalis; assay: Herbicidal activity against Digitaria sanguinalis (hairy crabgrass) assessed as inhibition of fresh weed plant weight at 187.5 g/ha using pre-emergence treatment protocol; assay type: functional

SMILES	inhibition at 187.5 g/ha
C#CCN1C(=O)COc2cc(F)c(-n3nnc4c(cnn4CCC)c3=O)cc21	80.4%

tested on: Amaranthus retroflexus; assay: Herbicidal activity against Amaranthus retroflexus assessed as inhibition of fresh weed plant weight at 187.5 g/ha using post-emergence treatment protocol; assay type: functional; how it was run: as §1

SMILES	inhibition at 187.5 g/ha
C#CCN1C(=O)COc2cc(F)c(-n3nnc4c(cnn4CCC)c3=O)cc21	14.6%

tested on: Digitaria sanguinalis; assay: Herbicidal activity against Digitaria sanguinalis (hairy crabgrass) assessed as inhibition of fresh weed plant weight at 750 g/ha using post-emergence treatment protocol; assay type: functional; how it was run: as §1

SMILES	inhibition at 750 g/ha
C#CCN1C(=O)COc2cc(F)c(-n3nnc4c(cnn4CCC)c3=O)cc21	16.7%

tested on: Amaranthus retroflexus; assay: Herbicidal activity against Amaranthus retroflexus assessed as inhibition of fresh weed plant weight at 187.5 g/ha using pre-emergence treatment protocol; assay type: functional

SMILES	inhibition at 187.5 g/ha
C#CCN1C(=O)COc2cc(F)c(-n3nnc4c(cnn4CCC)c3=O)cc21	37.7%

tested on: Amaranthus retroflexus; assay: Herbicidal activity against Amaranthus retroflexus assessed as inhibition of fresh weed plant weight at 750 g/ha using post-emergence treatment protocol; assay type: functional; how it was run: as §1

SMILES	inhibition at 750 g/ha
C#CCN1C(=O)COc2cc(F)c(-n3nnc4c(cnn4CCC)c3=O)cc21	87.8%

tested on: Amaranthus retroflexus; assay: Herbicidal activity against Amaranthus retroflexus assessed as inhibition of fresh weed plant weight at 375 g/ha using post-emergence treatment protocol; assay type: functional; how it was run: as §1

SMILES	inhibition at 375 g/ha
C#CCN1C(=O)COc2cc(F)c(-n3nnc4c(cnn4CCC)c3=O)cc21	41.5%

tested on: Echinochloa crus-galli; assay: Herbicidal activity against Echinochloa crus-galli (barnyard grass) assessed as inhibition of fresh weed plant weight at 750 g/ha using post-emergence treatment protocol; assay type: functional; how it was run: as §1

SMILES	inhibition at 750 g/ha
C#CCN1C(=O)COc2cc(F)c(-n3nnc4c(cnn4CCC)c3=O)cc21	61%

tested on: Echinochloa crus-galli; assay: Herbicidal activity against Echinochloa crus-galli (barnyard grass) assessed as inhibition of fresh weed plant weight at 375 g/ha using post-emergence treatment protocol; assay type: functional; how it was run: as §1

SMILES	inhibition at 375 g/ha
C#CCN1C(=O)COc2cc(F)c(-n3nnc4c(cnn4CCC)c3=O)cc21	19%

tested on: Echinochloa crus-galli; assay: Herbicidal activity against Echinochloa crus-galli (barnyard grass) assessed as inhibition of fresh weed plant weight at 187.5 g/ha using post-emergence treatment protocol; assay type: functional; how it was run: as §1

SMILES	inhibition at 187.5 g/ha
C#CCN1C(=O)COc2cc(F)c(-n3nnc4c(cnn4CCC)c3=O)cc21	0.5%

tested on: Digitaria sanguinalis; assay: Herbicidal activity against Digitaria sanguinalis (hairy crabgrass) assessed as inhibition of fresh weed plant weight at 750 g/ha using pre-emergence treatment protocol; assay type: functional

SMILES	inhibition at 750 g/ha
C#CCN1C(=O)COc2cc(F)c(-n3nnc4c(cnn4CCC)c3=O)cc21	93.5%

tested on: Digitaria sanguinalis; assay: Herbicidal activity against Digitaria sanguinalis (hairy crabgrass) assessed as inhibition of fresh weed plant weight at 375 g/ha using pre-emergence treatment protocol; assay type: functional

SMILES	inhibition at 375 g/ha
C#CCN1C(=O)COc2cc(F)c(-n3nnc4c(cnn4CCC)c3=O)cc21	91.3%

tested on: Digitaria sanguinalis; assay: Herbicidal activity against Digitaria sanguinalis (hairy crabgrass) assessed as inhibition of fresh weed plant weight at 375 g/ha using post-emergence treatment protocol; assay type: functional; how it was run: as §1

SMILES	inhibition at 375 g/ha
C#CCN1C(=O)COc2cc(F)c(-n3nnc4c(cnn4CCC)c3=O)cc21	5.6%

tested on: Digitaria sanguinalis; assay: Herbicidal activity against Digitaria sanguinalis (hairy crabgrass) assessed as inhibition of fresh weed plant weight at 187.5 g/ha using post-emergence treatment protocol; assay type: functional; how it was run: as §1

SMILES	inhibition at 187.5 g/ha
C#CCN1C(=O)COc2cc(F)c(-n3nnc4c(cnn4CCC)c3=O)cc21	0%

tested on: Echinochloa crus-galli; assay: Herbicidal activity against Echinochloa crus-galli (barnyard grass) assessed as inhibition of fresh weed plant weight at 375 g/ha using pre-emergence treatment protocol; assay type: functional; how it was run: as §1

SMILES	inhibition at 375 g/ha
C#CCN1C(=O)COc2cc(F)c(-n3nnc4c(cnn4CCC)c3=O)cc21	80.1%

tested on: Echinochloa crus-galli; assay: Herbicidal activity against Echinochloa crus-galli (barnyard grass) assessed as inhibition of fresh weed plant weight at 187.5 g/ha using pre-emergence treatment protocol; assay type: functional; how it was run: as §1

SMILES	inhibition at 187.5 g/ha
C#CCN1C(=O)COc2cc(F)c(-n3nnc4c(cnn4CCC)c3=O)cc21	43.7%

tested on: Echinochloa crus-galli; assay: Herbicidal activity against Echinochloa crus-galli (barnyard grass) assessed as inhibition of fresh weed plant weight at 1500 g/ha using pre-emergence treatment protocol; assay type: functional

SMILES	inhibition at 1500 g/ha
C#CCN1C(=O)COc2cc(F)c(-n3nnc4c(cnn4CCC)c3=O)cc21	95.4%

tested on: Echinochloa crus-galli; assay: Herbicidal activity against Echinochloa crus-galli (barnyard grass) assessed as inhibition of fresh weed plant weight at 1500 g/ha using post-emergence treatment protocol; assay type: functional; how it was run: as §1

SMILES	inhibition at 1500 g/ha
C#CCN1C(=O)COc2cc(F)c(-n3nnc4c(cnn4CCC)c3=O)cc21	91.5%
